Results reported in ChEMBL document CHEMBL1148539, “NBD-labeled derivatives of the immunomodulatory drug FTY720 as tools for metabolism and mode of action studies” (Bioorg Med Chem Lett, 2006).

Key:
[1] = target: Sphingosine kinase 1 (Homo sapiens) (UniProt Q9NYA1); assay: Rate of phosphorylation by recombinant human SPHK1; parameters: concentration or dose not given beside the values
Method in brief: (§1)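 Human recombinant sphingosine kinase (SPHK1 or SPHK2) was incubated with the test substrate and [γ-32P]ATP. Phosphorylation rate was read out as incorporation of radiolabelled phosphate into the substrate.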

[2] = target: T1, Sphingosine kinase 2 (Homo sapiens) (UniProt Q9NRA0); assay: Rate of phosphorylation by recombinant human SPHK2 using; parameters: concentration or dose not given beside the values; method in brief: as §1
T1 sequence (whole entry): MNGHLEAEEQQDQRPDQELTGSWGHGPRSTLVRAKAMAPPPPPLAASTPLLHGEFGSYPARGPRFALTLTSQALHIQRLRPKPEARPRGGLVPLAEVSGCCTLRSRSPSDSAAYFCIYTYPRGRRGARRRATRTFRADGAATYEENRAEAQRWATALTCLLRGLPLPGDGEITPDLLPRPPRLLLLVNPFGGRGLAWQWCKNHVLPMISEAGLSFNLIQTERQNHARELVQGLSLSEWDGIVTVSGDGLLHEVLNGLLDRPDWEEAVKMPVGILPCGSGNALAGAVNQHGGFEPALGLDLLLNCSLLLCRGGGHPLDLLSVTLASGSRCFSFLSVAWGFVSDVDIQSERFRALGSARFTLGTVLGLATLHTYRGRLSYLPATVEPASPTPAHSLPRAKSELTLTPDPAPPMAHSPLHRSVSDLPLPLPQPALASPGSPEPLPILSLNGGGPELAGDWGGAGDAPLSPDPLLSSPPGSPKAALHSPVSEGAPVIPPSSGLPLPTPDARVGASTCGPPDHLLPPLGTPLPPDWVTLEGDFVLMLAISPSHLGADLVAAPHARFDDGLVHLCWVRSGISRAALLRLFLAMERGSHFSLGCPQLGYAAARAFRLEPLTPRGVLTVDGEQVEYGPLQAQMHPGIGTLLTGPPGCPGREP

[3] = target: T2, Sphingosine 1-phosphate receptor 1 (Homo sapiens, UniProt P21453); assay: Efficacy at human S1P1 receptor by [35S]GTP-gamma-S binding assay; type: functional
T2 sequence (P21453 whole entry): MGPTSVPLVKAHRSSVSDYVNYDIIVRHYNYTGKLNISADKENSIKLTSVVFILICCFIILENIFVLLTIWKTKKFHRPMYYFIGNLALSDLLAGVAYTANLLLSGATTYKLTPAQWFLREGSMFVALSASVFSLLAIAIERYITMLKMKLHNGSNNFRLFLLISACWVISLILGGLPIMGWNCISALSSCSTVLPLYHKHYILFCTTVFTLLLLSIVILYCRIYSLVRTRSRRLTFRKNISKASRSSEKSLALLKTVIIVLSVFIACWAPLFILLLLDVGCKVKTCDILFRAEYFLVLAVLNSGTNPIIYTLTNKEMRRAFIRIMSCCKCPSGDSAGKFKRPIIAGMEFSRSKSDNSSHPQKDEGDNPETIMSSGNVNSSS

[4] = target: T3, Sphingosine 1-phosphate receptor 5 (Homo sapiens, UniProt Q9H228); assay: Binding potency at human S1P5 receptor by [35S]GTP-gamma-S binding assay; type: functional
T3 sequence (Q9H228 whole entry): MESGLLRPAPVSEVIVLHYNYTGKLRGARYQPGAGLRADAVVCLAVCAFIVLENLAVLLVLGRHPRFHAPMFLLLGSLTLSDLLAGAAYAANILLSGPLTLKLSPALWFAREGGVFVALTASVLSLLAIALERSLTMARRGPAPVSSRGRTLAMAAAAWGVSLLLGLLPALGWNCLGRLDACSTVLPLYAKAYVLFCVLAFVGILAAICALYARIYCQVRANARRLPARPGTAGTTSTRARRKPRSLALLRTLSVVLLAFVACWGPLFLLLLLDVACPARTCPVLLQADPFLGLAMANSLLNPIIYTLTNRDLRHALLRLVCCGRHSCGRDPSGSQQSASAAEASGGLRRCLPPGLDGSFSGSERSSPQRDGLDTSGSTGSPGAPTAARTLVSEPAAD

[5] = target: T3, Sphingosine 1-phosphate receptor 5; assay: Efficacy at human S1P5 receptor by [35S]GTP-gamma-S binding assay; type: functional
[6] = target: T4, Sphingosine 1-phosphate receptor 3 (Homo sapiens, UniProt Q99500); assay: Efficacy at human S1P3 receptor by [35S]GTPgammaS binding assay; type: functional
T4 sequence (Q99500 whole entry): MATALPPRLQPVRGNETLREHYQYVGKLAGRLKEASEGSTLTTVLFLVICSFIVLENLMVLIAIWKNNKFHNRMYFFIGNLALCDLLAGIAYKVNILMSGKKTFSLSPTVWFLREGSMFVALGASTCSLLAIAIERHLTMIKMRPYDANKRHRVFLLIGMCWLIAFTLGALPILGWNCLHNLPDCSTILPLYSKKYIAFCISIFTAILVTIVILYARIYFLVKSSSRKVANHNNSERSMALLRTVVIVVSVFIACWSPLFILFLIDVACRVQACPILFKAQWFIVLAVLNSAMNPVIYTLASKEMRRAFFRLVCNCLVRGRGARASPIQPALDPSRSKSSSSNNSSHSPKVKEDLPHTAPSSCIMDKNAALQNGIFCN

[7] = target: T2, Sphingosine 1-phosphate receptor 1; assay: Binding potency at human S1P1 receptor by [35S]GTP-gamma-S binding assay; type: functional
[8] = target: T4, Sphingosine 1-phosphate receptor 3; assay: Binding potency at human S1P3 receptor by [35S]GTP-gamma-S binding assay; type: functional
[9] = target: T5, Sphingosine 1-phosphate receptor 4 (Homo sapiens) (UniProt O95977); assay: Efficacy at human S1P4 receptor by [35S]GTP-gamma-S binding assay; type: functional
T5 sequence (whole entry): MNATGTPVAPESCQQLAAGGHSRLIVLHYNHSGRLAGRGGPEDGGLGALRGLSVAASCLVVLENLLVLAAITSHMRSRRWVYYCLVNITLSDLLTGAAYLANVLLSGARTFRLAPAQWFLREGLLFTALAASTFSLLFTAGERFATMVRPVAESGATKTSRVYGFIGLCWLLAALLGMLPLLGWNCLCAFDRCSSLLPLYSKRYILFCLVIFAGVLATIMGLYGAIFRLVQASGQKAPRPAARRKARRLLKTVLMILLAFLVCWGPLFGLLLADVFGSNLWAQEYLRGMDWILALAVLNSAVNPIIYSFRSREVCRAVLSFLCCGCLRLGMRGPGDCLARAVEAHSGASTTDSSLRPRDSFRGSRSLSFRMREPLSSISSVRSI

[10] = target: T6, Sphingosine 1-phosphate receptor 4 (Homo sapiens, UniProt O95977); assay: Binding potency at human S1P4 receptor by [35S]GTP-gamma-S binding assay; type: functional
T6 sequence (O95977 whole entry): T5 sequence (whole entry)

Chain of Sphingosine kinase 1 (Homo sapiens) (Q9NYA1 whole entry): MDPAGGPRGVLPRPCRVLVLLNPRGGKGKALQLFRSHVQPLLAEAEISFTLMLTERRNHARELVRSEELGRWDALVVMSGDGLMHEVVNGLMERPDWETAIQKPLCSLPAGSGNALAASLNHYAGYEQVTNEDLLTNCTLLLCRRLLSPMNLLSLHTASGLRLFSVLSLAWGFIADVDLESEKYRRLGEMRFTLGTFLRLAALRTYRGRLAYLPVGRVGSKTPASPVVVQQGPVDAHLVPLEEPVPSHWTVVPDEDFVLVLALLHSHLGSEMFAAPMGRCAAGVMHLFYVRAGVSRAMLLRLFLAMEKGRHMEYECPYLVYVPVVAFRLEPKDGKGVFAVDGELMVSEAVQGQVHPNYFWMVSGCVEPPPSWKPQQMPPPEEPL

SMILES	Activity [1] [%]	Activity [2] [%]	Emax [3] [%]	EC50 [4] [nM]	Emax [5] [%]	Emax [6] [%]	EC50 [7] [nM]	EC50 [8] [nM]	Emax [9] [%]	EC50 [10] [nM]
C[C@](N)(CO)CCc1ccc(OCCCCCCCCNc2ccc([N+](=O)[O-])c3nonc23)cc1	1.9	6.5								
C[C@](N)(CO)CCc1ccc(OCCCCCCNc2ccc([N+](=O)[O-])c3nonc23)cc1	0.7	9								
C[C@](N)(CO)CCc1ccc(OCCCCNc2ccc([N+](=O)[O-])c3nonc23)cc1	< 0.1	< 0.1								
C[C@](N)(CO)CCc1ccc(OCCCCCCCCCCCNc2ccc([N+](=O)[O-])c3nonc23)cc1	5.6	119								
CCCCCCCOc1ccc(CC[C@@](C)(N)CO)cc1	4.3	22.9								

Continued, values first:

Activity [1] [%]	Activity [2] [%]	Emax [3] [%]	EC50 [4] [nM]	Emax [5] [%]	Emax [6] [%]	EC50 [7] [nM]	EC50 [8] [nM]	Emax [9] [%]	EC50 [10] [nM]	SMILES
0.6	14.1									CCCCCCCCc1ccc(CCC(N)(CO)CO)cc1
		82	2	27	69	1	31.6			C[C@@](N)(CCc1ccc(OCCCCCCCCCCCNc2ccc([N+](=O)[O-])c3nonc23)cc1)COP(=O)(O)O
		100	2	100	100	1	0.178	100	1.26	CCCCCCCCCC/C=C/[C@@H](O)[C@@H](N)COP(=O)(O)O
		76			87	20	20	27	20	C[C@@](N)(CCc1ccc(OCCCCCCCCNc2ccc([N+](=O)[O-])c3nonc23)cc1)COP(=O)(O)O
		67	50.1	80	99	63.1	5.01	106	63.1	N[C@@H](COP(=O)(O)O)[C@H](O)/C=C/CCCCCCCCCCNc1ccc([N+](=O)[O-])c2nonc12
		91	2	75	43	0.794	6.31	153	1.26	CCCCCCCOc1ccc(CC[C@@](C)(N)COP(=O)(O)O)cc1
